Results from ChEMBL document CHEMBL4819040, “Limonoids from Guarea guidonia and Cedrela odorata: Heat Shock Protein 90 (Hsp90) Modulator Properties of Chisomicine D” (J Nat Prod, 2021).
Blank lines part the entries; values can stand above or below the compound they belong to. Active and inactive are the calls of the source. No cut-off for these calls is given here.

Legend:
[1] = target: T1, Heat shock protein HSP 90-alpha (Homo sapiens, UniProt P07900); test: Binding affinity to recombinant human HSP90alpha by surface plasmon resonance analysis
[2] = target: T1, Heat shock protein HSP 90-alpha; test: Effect on HSP90alpha in human U-937 cells assessed as HSP90 protein level at 10 uM after 48 hrs by Western blot analysis (reference value: 1.12); type: cell-based; conditions: filed as modulator
In short: (§1)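 U937 cells (RPMI 1640, 10% FBS, 37 °C, 5% CO2) treated 48 h at 10, 20 or 30 μM, DMSO vehicle ≤0.3%. RIPA lysates, Bradford protein assay, SDS-PAGE, nitrocellulose, HRP secondary with ECL detection. GAPDH loading control, densitometry normalized. Run in duplicate.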

[3] = target: T1, Heat shock protein HSP 90-alpha; test: Effect on HSP90alpha in human U-937 cells assessed as JNK p46 protein level at 30 uM after 48 hrs by Western blot analysis (reference value: 1.22); type: cell-based; conditions: filed as modulator; in short: as §1
U-937 [4] = test: Induction of cell cycle arrest in human U937 cells assessed as decrease in cells at S phase at 20 uM incubated for 48 hrs PI staining based flow cytometric analysis (reference value: 23.6 %); type: functional; parameters: scale not given: the % may be the effect or the level left
U-937 [5] = test: Induction of apoptosis in human U-937 cells assessed as cleavage of pro-caspase at 20 uM by Western blotting analysis; type: functional, cell-based
In short: (§2)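 U937 cells given vehicle (DMSO) or 10 or 20 μM. RIPA whole-cell lysates (protease/phosphatase inhibitors) resolved by SDS-PAGE, blotted to nitrocellulose, ECL detection. Targets: pro-caspase 3/caspase 3 or p-CDC2 (p34)/CDC2. Densitometry normalized. Duplicate experiments.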

[6] = target: T1, Heat shock protein HSP 90-alpha; test: Effect on HSP90alpha in human U-937 cells assessed as JNK p46 protein level at 20 uM after 48 hrs by Western blot analysis (reference value: 1.22); type: cell-based; conditions: filed as modulator; in short: as §1
U-937 [7] = test: Induction of apoptosis in human U-937 cells assessed as necrotic cells at 20 uM after 48 hrs by AnnexinV-FITC/propidium iodide staining based flow cytometry (reference value: 0 %); type: functional
U-937 [8] = test: Induction of cell cycle arrest in human U937 cells assessed as phosphorylated CDC2 expression at 10 uM by Western blotting analysis (reference value: 1.07); type: functional; in short: as §2
[9] = target: T1, Heat shock protein HSP 90-alpha; test: Effect on HSP90alpha in human U-937 cells assessed as p-JNK p46 protein level at 30 uM after 48 hrs by Western blot analysis (reference value: 1.06); type: cell-based; conditions: filed as modulator; in short: as §1
[10] = Cytotoxicity against human PBMC cells assessed as cell viability after 48 hrs by MTT assay; type: cell-based
In short: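 PBMCs isolated from healthy-donor buffy coats on Ficoll-Hypaque gradients, exposed to 30 μM or DMSO for 48 h. Viability read by MTT (absorbance 550 nm). Technical triplicates, repeated twice.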

U-937 [11] = test: Induction of apoptosis in human U-937 cells assessed as early apoptotic cells at 20 uM after 48 hrs by AnnexinV-FITC/propidium iodide staining based flow cytometry (reference value: 4.90 %); type: functional
U-937 [12] = test: Induction of cell cycle arrest in human U937 cells assessed as CDC2 protein expression at 20 uM by Western blotting analysis (reference value: 1.22); type: functional; in short: as §2
[13] = target: T1, Heat shock protein HSP 90-alpha; test: Effect on HSP90alpha in human U-937 cells assessed as ERK2 protein level at 20 uM after 48 hrs by Western blot analysis (reference value: 0.69); type: cell-based; conditions: filed as modulator; in short: as §1
U-937 [14] = test: Induction of apoptosis in human U-937 cells assessed as late apoptotic cells at 20 uM after 48 hrs by AnnexinV-FITC/propidium iodide staining based flow cytometry (reference value: 12.4 %); type: functional
U-937 [15] = test: Induction of apoptosis in human U-937 cells assessed as viable cells at 20 uM after 48 hrs by AnnexinV-FITC/propidium iodide staining based flow cytometry (reference value: 82.7 %); type: functional; conditions: read-out: Activity
[16] = target: T1, Heat shock protein HSP 90-alpha; test: Effect on HSP90alpha in human U-937 cells assessed as JNK p54 protein level at 10 uM after 48 hrs by Western blot analysis (reference value: 2.45); type: cell-based; conditions: filed as modulator; in short: as §1
[17] = target: T1, Heat shock protein HSP 90-alpha; test: Effect on HSP90alpha in human U-937 cells assessed as HSP90 protein level at 20 uM after 48 hrs by Western blot analysis (reference value: 1.12); type: cell-based; conditions: filed as modulator; in short: as §1
[18] = target: T1, Heat shock protein HSP 90-alpha; test: Effect on HSP90alpha in human U-937 cells assessed as HSP90 protein level at 30 uM after 48 hrs by Western blot analysis (reference value: 1.12); type: cell-based; conditions: filed as modulator; in short: as §1
[19] = target: T1, Heat shock protein HSP 90-alpha; test: Effect on HSP90alpha in human U-937 cells assessed as HSP70 protein level at 20 uM after 48 hrs by Western blot analysis (reference value: 0.83); type: cell-based; conditions: filed as modulator; in short: as §1
[20] = target: T1, Heat shock protein HSP 90-alpha; test: Effect on HSP90alpha in human U-937 cells assessed as p-ERK2 protein level at 10 uM after 48 hrs by Western blot analysis (reference value: 1.67); type: cell-based; conditions: filed as modulator; in short: as §1
[21] = target: T1, Heat shock protein HSP 90-alpha; test: Effect on HSP90alpha in human U-937 cells assessed as p-JNK p54 protein level at 10 uM after 48 hrs by Western blot analysis (reference value: 2.22); type: cell-based; conditions: filed as modulator; in short: as §1
U-937 [22] = test: Induction of cell cycle arrest in human U937 cells assessed as increase in cells at G2 phase at 20 uM incubated for 48 hrs PI staining based flow cytometric analysis (reference value: 11.1 %); type: functional
[23] = target: T1, Heat shock protein HSP 90-alpha; test: Effect on HSP90alpha in human U-937 cells assessed as ERK2 protein level at 10 uM after 48 hrs by Western blot analysis (reference value: 0.69); type: cell-based; conditions: filed as modulator; in short: as §1
[24] = target: T1, Heat shock protein HSP 90-alpha; test: Effect on HSP90alpha in human U-937 cells assessed as HSP70 protein level at 10 uM after 48 hrs by Western blot analysis (reference value: 0.83); type: cell-based; conditions: filed as modulator; in short: as §1
U-937 [25] = test: Induction of cell cycle arrest in human U937 cells assessed as CDC2 protein expression at 10 uM by Western blotting analysis (reference value: 1.22); type: functional; in short: as §2
U-937 [26] = test: Induction of cell cycle arrest in human U937 cells assessed as G1 phase cells at 20 uM incubated for 48 hrs PI staining based flow cytometric analysis (reference value: 60.8 %); type: functional
[27] = target: T1, Heat shock protein HSP 90-alpha; test: Effect on HSP90alpha in human U-937 cells assessed as p-JNK p46 protein level at 20 uM after 48 hrs by Western blot analysis (reference value: 1.06); type: cell-based; conditions: filed as modulator; in short: as §1
[28] = target: T1, Heat shock protein HSP 90-alpha; test: Inhibition of HSP90alpha (unknown origin) at 10 to 20 uM; conditions: dose 10-20 µM
[29] = target: T1, Heat shock protein HSP 90-alpha; test: Effect on HSP90alpha in human U-937 cells assessed as JNK p46 protein level at 10 uM after 48 hrs by Western blot analysis (reference value: 1.22); type: cell-based; conditions: filed as modulator; in short: as §1
[30] = target: T1, Heat shock protein HSP 90-alpha; test: Effect on HSP90alpha in human U-937 cells assessed as ERK2 protein level at 30 uM after 48 hrs by Western blot analysis (reference value: 0.69); type: cell-based; conditions: filed as modulator; in short: as §1
[31] = target: T1, Heat shock protein HSP 90-alpha; test: Effect on HSP90alpha in human U-937 cells assessed as HSP70 protein level at 30 uM after 48 hrs by Western blot analysis (reference value: 0.83); type: cell-based; conditions: filed as modulator; in short: as §1
[32] = target: T1, Heat shock protein HSP 90-alpha; test: Effect on HSP90alpha in human U-937 cells assessed as p-JNK p46 protein level at 10 uM after 48 hrs by Western blot analysis (reference value: 1.06); type: cell-based; conditions: filed as modulator; in short: as §1
U-937 [33] = test: Induction of cell cycle arrest in human U937 cells assessed as phosphorylated CDC2 expression at 20 uM by Western blotting analysis (reference value: 1.07); type: functional; in short: as §2

Kd [1]: Not Active
Compound: CC(=O)O[C@H]1CC(=O)OC(C)(C)[C@@H]2C[C@@H](OC(C)=O)[C@@]3(C)C4=CC[C@@H](C(O)(CO)CCO)[C@]4(C)CC[C@@H]3[C@@]12C (stereo partly specified)

fold change (FC) [2]: 1.21 | fold change (FC) [3]: 0.65 | fold change (FC) [6]: 0.92 | fold change (FC) [9]: 0.95 | fold change (FC) [13]: 1.17 | fold change (FC) [16]: 1.18 | fold change (FC) [17]: 0.82 | fold change (FC) [18]: 0.93 | fold change (FC) [19]: 0.91 | fold change (FC) [20]: 2.12 | fold change (FC) [21]: 1.45 | fold change (FC) [23]: 1.17 | fold change (FC) [24]: 1.3 | fold change (FC) [27]: 1.01 | inhibition [28]: inactive | fold change (FC) [29]: 1.13 | fold change (FC) [30]: 1.03 | fold change (FC) [31]: 1 | fold change (FC) [32]: 0.97
Compound: C/C=C(\C)C(=O)O[C@@H]1/C=C\[C@]2(O)C3=CC(=O)O[C@@H](c4ccoc4)[C@]3(C)CC[C@]2(O)[C@]2(C)C(=O)C[C@@]1(C)[C@@H]2CC(=O)OC (relative stereo)
Activity (U-937 [4]): 12.3% | Activity (U-937 [5]): Active | Activity (U-937 [7]): 0% | fold change (FC) (U-937 [8]): 0.84 | Activity [10]: Non-Toxic | Activity (U-937 [11]): 8.62% | fold change (FC) (U-937 [12]): 0.58 | Activity (U-937 [14]): 28.3% | viability at 20 µM (U-937 [15]): 63.1% | Activity (U-937 [22]): 16.7% | fold change (FC) (U-937 [25]): 1.18 | Activity (U-937 [26]): 53.1% | fold change (FC) (U-937 [33]): 1.09

Kd [1]: Not Active
Compound: COC(=O)C[C@H]1C(C)(C)[C@H](O)[C@@H]2CC3=C4CC(=O)O[C@@H](c5ccoc5)[C@]4(C)CC[C@@H]3[C@@]1(C)C2=O [PROCERANOLIDE]

More lines, now with the values behind:

Compound: CC(=O)O[C@H]1C[C@@]2(C)[C@H](C3=CC(=O)O[C@@H]3O)OC(=O)[C@H]3O[C@]32[C@@]2(C)[C@H]1[C@@]1(C)[C@@H](OC(C)=O)CC(=O)OC(C)(C)[C@@H]1C[C@H]2OC(C)=O
Kd [1]: Not Active

Compound: COC(=O)C[C@H]1C(C)(C)[C@H](OC(=O)C(O)C(C)C)[C@@H]2C=C3C4CC(=O)O[C@@H](c5ccoc5)[C@]4(C)CC[C@@H]3[C@@]1(C)C2=O (stereo partly specified)
Kd [1]: Not Active

Compound: C=C(C)C(=O)O[C@@H]1/C=C\[C@]2(O)C3=CC(=O)O[C@@H](c4ccoc4)[C@]3(C)CC[C@]2(O)[C@]2(C)C(=O)C[C@@]1(C)[C@@H]2CC(=O)OC
Kd [1]: Not Active

Compound: CC(=O)O[C@H]1C[C@@]2(C)[C@H](C3=CC(=O)O[C@@H]3O)OC(=O)[C@H]3O[C@]32[C@@]2(C)[C@H]1[C@@]1(C)C=CC(=O)OC(C)(C)[C@@H]1C[C@H]2OC(C)=O
Kd [1]: Not Active

Compound: CC(=O)O[C@H]1C[C@@]2(C)[C@H](c3ccoc3)OC(=O)[C@H]3O[C@]32[C@@]2(C)[C@H]1[C@@]1(C)[C@@H](OC(C)=O)CC(=O)OC(C)(C)[C@@H]1C[C@H]2OC(C)=O
Kd [1]: Not Active

Compound: COC(=O)C[C@H](OC(C)=O)[C@]1(C)[C@H]2[C@@H](OC(C)=O)C[C@@]3(C)[C@H](c4ccoc4)OC(=O)[C@H]4O[C@]43[C@]2(C)[C@H](OC(C)=O)C[C@H]1C(C)(C)O
Kd [1]: Not Active

Compound: C/C=C(\C)C(=O)O[C@@H]1/C=C\C2=C3CC(=O)O[C@@H](c4ccoc4)[C@]3(C)CC[C@]2(O)[C@]2(C)C(=O)C[C@@]1(C)[C@@H]2CC(=O)OC (relative stereo)
Kd [1]: Not Active
